Measured values from ChEMBL document CHEMBL3297718, “Ultrasound-assisted one-pot four-component synthesis of novel 2-amino-3-cyanopyridine derivatives bearing 5-imidazopyrazole scaffold and their biological broadcast” (Eur J Med Chem, 2014).
≈ marks a conversion by molar mass, not a printed value.

How the values were obtained:
[1] = test system: Mycobacterium tuberculosis; assay: Antitubercular activity against Mycobacterium tuberculosis H37Rv at 250 ug/ml; format: functional
[2] = test system: Vibrio cholerae; assay: Antimicrobial activity against Vibrio cholerae MTCC 3906 by broth microdilution method; format: functional
[3] = test system: Bacillus subtilis; assay: Antimicrobial activity against Bacillus subtilis MTCC 441 by broth microdilution method; format: functional
In short: (§1)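 Broth microdilution following NCCLS. Compounds were diluted in 2% DMSO in water. Fungi were grown in Sabouraud dextrose broth. Inoculum was set to 10⁸ CFU mL⁻¹ by turbidity. A primary serial-dilution screen was followed by a secondary set of lower dilutions for primary actives. Tubes were incubated at 37 °C, with growth noted at 24 and 48 h. MIC was the highest dilution preventing turbidity after spot subculture.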

[4] = test system: Clostridium tetani; assay: Antimicrobial activity against Clostridium tetani MTCC 449 by broth microdilution method; format: functional
[5] = test system: Candida albicans; assay: Antimicrobial activity against Candida albicans MTCC 227 by broth microdilution method; format: functional; in short: as §1
[6] = test system: Mycobacterium tuberculosis; assay: Antitubercular activity against Mycobacterium tuberculosis H37Rv; format: functional
In short: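 M. tuberculosis H37Rv was grown on Lowenstein–Jensen medium with compound at a single concentration of 250, and compared against control tubes of medium alone with the organism. Results are given as % inhibition, and the concentration giving complete inhibition of colonies was taken as the active concentration.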

[7] = test system: Escherichia coli; assay: Antimicrobial activity against Escherichia coli MTCC 443 by broth microdilution method; format: functional; in short: as §1
[8] = test system: Streptococcus pneumoniae; assay: Antimicrobial activity against Streptococcus pneumoniae MTCC 1936 by broth microdilution method; format: functional
[9] = test system: Salmonella typhi; assay: Antimicrobial activity against Salmonella typhi MTCC 98 by broth microdilution method; format: functional, Salmonella enterica subsp. enterica serovar Typhi; settings: Salmonella enterica
[10] = Antioxidant activity assessed as ferric ion reducing activity using fe3+-TPTZ at 200 mg/ml measured as ascorbic acid per 100 g sample by FRAP assay; format: physicochemical
In short: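 FRAP assay, modified Benzie–Strain. Reagent combined TPTZ in 40 mM HCl, aqueous FeCl₃·6H₂O and acetate buffer at pH 3.6. Sample solution was mixed with 3 mL reagent and incubated 25 min at 37 °C. Fe(II)–TPTZ absorbance was read at 593 nm against an ascorbic acid standard. Results are given as ascorbic equivalents, mmol/100 g compound.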

[11] = test system: Aspergillus fumigatus; assay: Antimicrobial activity against Aspergillus fumigatus MTCC 3008 by broth microdilution method; format: functional; in short: as §1

SMILES | inhibition at 250 µg/mL [1] [%] | MIC [2] [µg/mL] | MIC [3] [µg/mL] | MIC [4] [µg/mL] | MIC [5] [µg/mL] | MIC [6] [µg/mL] | MIC [7] [µg/mL] | MIC [8] [µg/mL] | MIC [9] [µg/mL] | Activity [10] [mmol] | MIC [11] [µg/mL]
Cc1nn(-c2ccccc2)c(-n2ccnc2)c1C=O | 91 | 250 (≈ 991 µM) | 250 (≈ 991 µM) | 250 (≈ 991 µM) | > 1000 | 100 (≈ 396 µM) | 100 (≈ 396 µM) | 500 (≈ 1980 µM) | 125 (≈ 495 µM) | 242.88 | > 1000
Cc1cn(-c2c(C=O)c(C)nn2-c2ccccc2)cn1 | 65 | 250 (≈ 939 µM) | 100 (≈ 376 µM) | 150 (≈ 563 µM) | 250 (≈ 939 µM) |  | 250 (≈ 939 µM) | 500 (≈ 1880 µM) | 200 (≈ 751 µM) | 213.24 | 500 (≈ 1880 µM)
Cc1nn(-c2ccccc2)c(-n2ccnc2)c1-c1cc(-c2ccccc2)nc(N)c1C#N | 25 | 250 (≈ 599 µM) | 200 (≈ 479 µM) | 250 (≈ 599 µM) | 1000 (≈ 2400 µM) |  | 250 (≈ 599 µM) | 250 (≈ 599 µM) | 200 (≈ 479 µM) | 427.08 | 1000 (≈ 2400 µM)
Cc1cn(-c2c(-c3cc(-c4ccccc4)nc(N)c3C#N)c(C)nn2-c2ccccc2)cn1 | 84 | 200 (≈ 463 µM) | 100 (≈ 232 µM) | 500 (≈ 1160 µM) | > 1000 |  | 200 (≈ 463 µM) | 500 (≈ 1160 µM) | 250 (≈ 579 µM) | 401.81 | > 1000
Cc1nn(-c2ccccc2)c(-n2ccnc2)c1-c1cc(-c2ccc(-c3ccccc3)cc2)nc(N)c1C#N | 45 | 500 (≈ 1010 µM) | 500 (≈ 1010 µM) | 250 (≈ 507 µM) | 500 (≈ 1010 µM) |  | 100 (≈ 203 µM) | 500 (≈ 1010 µM) | 125 (≈ 253 µM) | 497.1 | 500 (≈ 1010 µM)
Cc1cn(-c2c(-c3cc(-c4ccc(-c5ccccc5)cc4)nc(N)c3C#N)c(C)nn2-c2ccccc2)cn1 | 23 | 100 (≈ 197 µM) | 250 (≈ 493 µM) | 250 (≈ 493 µM) | 500 (≈ 985 µM) |  | 250 (≈ 493 µM) | 125 (≈ 246 µM) | 200 (≈ 394 µM) | 495.9 | 500 (≈ 985 µM)
Cc1nn(-c2ccccc2)c(-n2ccnc2)c1-c1cc(-c2ccc(Cl)cc2)nc(N)c1C#N | 16 | 500 (≈ 1110 µM) | 500 (≈ 1110 µM) | 500 (≈ 1110 µM) | 1000 (≈ 2210 µM) |  | 62.5 (≈ 138 µM) | 100 (≈ 221 µM) | 200 (≈ 443 µM) | 490.33 | 500 (≈ 1110 µM)
Cc1cn(-c2c(-c3cc(-c4ccc(Cl)cc4)nc(N)c3C#N)c(C)nn2-c2ccccc2)cn1 | 22 | 250 (≈ 537 µM) | 500 (≈ 1070 µM) | 500 (≈ 1070 µM) | 1000 (≈ 2150 µM) |  | 200 (≈ 429 µM) | 200 (≈ 429 µM) | 250 (≈ 537 µM) | 404.8 | 500 (≈ 1070 µM)
Cc1nn(-c2ccccc2)c(-n2ccnc2)c1-c1cc(-c2ccc(Br)cc2)nc(N)c1C#N | 37 | 200 (≈ 403 µM) | 200 (≈ 403 µM) | 200 (≈ 403 µM) | 500 (≈ 1010 µM) |  | 100 (≈ 201 µM) | 200 (≈ 403 µM) | 200 (≈ 403 µM) | 67.63 | 500 (≈ 1010 µM)
Cc1cn(-c2c(-c3cc(-c4ccc(Br)cc4)nc(N)c3C#N)c(C)nn2-c2ccccc2)cn1 | 84 | 250 (≈ 490 µM) | 62.5 (≈ 122 µM) | 100 (≈ 196 µM) | 1000 (≈ 1960 µM) |  | 500 (≈ 980 µM) | 250 (≈ 490 µM) | 500 (≈ 980 µM) | 70.61 | > 1000
Cc1nn(-c2ccccc2)c(-n2ccnc2)c1-c1cc(-c2ccc(F)cc2)nc(N)c1C#N | 15 | 200 (≈ 459 µM) | 200 (≈ 459 µM) | 500 (≈ 1150 µM) | 1000 (≈ 2300 µM) |  | 500 (≈ 1150 µM) | 200 (≈ 459 µM) | 500 (≈ 1150 µM) | 405.2 | 1000 (≈ 2300 µM)
Cc1cn(-c2c(-c3cc(-c4ccc(F)cc4)nc(N)c3C#N)c(C)nn2-c2ccccc2)cn1 | 62 | 100 (≈ 222 µM) | 500 (≈ 1110 µM) | 250 (≈ 556 µM) | > 1000 |  | 500 (≈ 1110 µM) | 100 (≈ 222 µM) | 250 (≈ 556 µM) | 392.66 | 1000 (≈ 2220 µM)
